Measured values as given in ChEMBL document CHEMBL1158557, “In vitro TRPV1 activity of piperine derived amides” (Bioorg Med Chem, 2010).
The source made the active and inactive calls. The calls are words filed in the database; no cut-off is given here.

Tests used:
[1] = target: T1, Transient receptor potential cation channel subfamily V member 1 (Homo sapiens, UniProt Q8NER1); test: Antagonist activity at human TRPV1 expressed in tetracycline-stimulated HEK293 cells assessed as inhibition of capsaicin-induced intracellular calcium levels by fluorimetric assay relative to control; type: functional, cell-based
T1 sequence (Q8NER1 whole entry): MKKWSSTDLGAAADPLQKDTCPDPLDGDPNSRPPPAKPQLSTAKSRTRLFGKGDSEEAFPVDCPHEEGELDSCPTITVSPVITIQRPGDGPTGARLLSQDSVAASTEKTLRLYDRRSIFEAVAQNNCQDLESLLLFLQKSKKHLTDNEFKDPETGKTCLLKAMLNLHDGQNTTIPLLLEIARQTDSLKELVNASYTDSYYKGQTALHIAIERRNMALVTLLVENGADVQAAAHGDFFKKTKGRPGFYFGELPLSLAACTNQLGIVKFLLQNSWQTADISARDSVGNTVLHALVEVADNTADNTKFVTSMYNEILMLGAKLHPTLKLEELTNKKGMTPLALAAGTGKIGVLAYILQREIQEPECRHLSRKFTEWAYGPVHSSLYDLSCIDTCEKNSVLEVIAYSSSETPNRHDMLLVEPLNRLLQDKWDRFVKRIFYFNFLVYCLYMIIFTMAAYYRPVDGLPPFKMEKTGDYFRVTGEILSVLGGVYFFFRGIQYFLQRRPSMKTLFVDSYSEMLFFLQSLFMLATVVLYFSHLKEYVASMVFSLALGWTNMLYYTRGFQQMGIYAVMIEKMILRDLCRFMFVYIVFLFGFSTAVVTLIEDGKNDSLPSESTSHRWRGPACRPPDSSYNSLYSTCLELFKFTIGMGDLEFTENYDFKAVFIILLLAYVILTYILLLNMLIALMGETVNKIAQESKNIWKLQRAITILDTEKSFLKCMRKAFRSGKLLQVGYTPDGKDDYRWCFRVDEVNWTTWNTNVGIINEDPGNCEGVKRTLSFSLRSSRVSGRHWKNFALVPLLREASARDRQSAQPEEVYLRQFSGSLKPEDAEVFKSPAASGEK

[2] = target: T1, Transient receptor potential cation channel subfamily V member 1; test: Antagonist activity at human TRPV1 expressed in tetracycline-stimulated HEK293 cells assessed as inhibition of capsaicin-induced intracellular calcium levels by fluorimetric assay; type: functional, cell-based
[3] = target: T1, Transient receptor potential cation channel subfamily V member 1; test: Agonist activity at human TRPV1 expressed in tetracycline-stimulated HEK293 cells assessed as increase in intracellular calcium levels by fluorimetric assay relative to control; type: functional, cell-based
Summary of the method: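 Tetracycline induction (0.1 µg/mL, 16–24 h) of HEK T-REx hTRPV1 cells, then Fluo-4/AM loading (1 µM, with probenecid 2 mM, 1 h, 37 °C) and a 30 min rest in HEPES buffer pH 7.4. Screening at 100 µM, then full concentration–response for compounds above 50%. Ex 488/em 520 nm, 22–24 °C, triplicate wells.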

[4] = target: T1, Transient receptor potential cation channel subfamily V member 1; test: Agonist activity at human TRPV1 expressed in tetracycline-stimulated HEK293 cells assessed as increase in intracellular calcium levels by fluorimetric assay; type: functional, cell-based
[5] = target: T1, Transient receptor potential cation channel subfamily V member 1; test: Agonist activity at human TRPV1 expressed in HEK293 cells assessed as increase in intracellular calcium levels by fluorimetric assay without tetracycline-stimulation; type: functional, cell-based
Summary of the method: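 Non-induced HEK T-REx hTRPV1 cells (no tetracycline) loaded with Fluo-4/AM 1 µM plus probenecid 2 mM for 1 h at 37 °C, then equilibrated 30 min in HEPES buffer pH 7.4. Compounds at 100 µM (10 µM where solubility poor), DMSO ≤0.1%. Fluorescence read at 488/520 nm, 22–24 °C, triplicate wells. Response given as % of 1 µM ionomycin; n = 4–6.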

[6] = target: T1, Transient receptor potential cation channel subfamily V member 1; test: Displacement of [3H]resiniferatoxin from human TRPV1

| Compound | Emax [1] [%] | EC50 [2] [nM] | Emax [3] [%] | EC50 [4] [nM] | Activity [5] | Activity [6] |
| --- | --- | --- | --- | --- | --- | --- |
| CC(C)CNC(=O)/C=C/C=C/c1ccc2c(c1)OCO2 [PIPERLONGUMININE] | 94 | 6.31 | – | – | – | – |
| COc1cc(CNC(=O)CCCC/C=C/C(C)C)ccc1O | – | – | 97 | – | – | – |
| O=C(/C=C/C=C/c1ccc2c(c1)OCO2)Nc1ccc(Cl)cc1 | 94 | 10 | – | – | – | – |
| Oc1cc2c(cc1O)CN(C(=S)NCCc1ccc(Cl)cc1)CCC2 [CAPSAZEPINE] | 92 | 2510 | – | – | – | – |
| O=C(CCCCc1ccc2c(c1)OCO2)N1CCCCC1 [TETRAHYDROPIPERINE] | – | – | 90 | 6310 | inactive | – |
| O=C(/C=C/CCc1ccc2c(c1)OCO2)N1CCCCC1 [PIPERANINE] | – | – | 88 | 3980 | inactive | – |
| COc1cc(/C=C/C(=O)NCC(C)C)ccc1O | 94 | 6.31 | – | – | – | – |
| COc1cc(/C=C/C(=O)N2CCCCC2)ccc1O | 93 | 2 | – | – | – | – |
| O=C(/C=C/C=C/c1ccc2c(c1)OCO2)N1CCCCC1 [PIPERINE] | – | – | 91 | 3160 | inactive | inactive |
| COc1cc(/C=C/C(=O)N2CCSCC2)ccc1O | 93 | 2.51 | – | – | – | – |
| O=C(/C=C/C=C/c1ccc2c(c1)OCO2)N1CCOCC1 | – | – | 93 | 2510 | inactive | – |
| COc1cc(/C=C/C(=O)N2CCOCC2)ccc1O | 92 | 2.51 | – | – | – | – |
| O=C(/C=C/c1ccc2c(c1)OCO2)N1CCCCC1 [ILEPCIMIDE] | – | – | 66 | 20000 | inactive | – |
